Screens (PubChem)
Only some compounds are listed: those with a hit (about 1.9% of all), similar ones and a draw of the others.
LEDGF integ inh – blocks HIV-1 LEDGF/p75-dependent DNA integration | TR-FRET IN-LEDGF/p75 DNA integration, Eu/Cy5 | inhibition, % at 3.7 µM | actives 0.64% (n = 370,000) | AID 743269;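 active = inhibition above the screen-wide mean plus 3 SD, cut at about 13% in these data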;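 note: signal is the Cy5 over europium emission ratio at 671 and 618 nm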
Rin1 Abl inh – blocks binding of human Rin1 to Abl. P00519+Q13671. TR-FRET Rin1/Abl binding, biochemical. inhibition, % at 7.35 µM. actives 0.4% (n = 360,000). AID 588664; in the data active = inhibition above about 5%, passing the limit was not always enough
MBD2 DNA inh – MBD2-methylated oligo binding inhibition. Q9UBB5. TR-FRET, MBD2 binding to methylated oligonucleotide. inhibition, % at 4.4 µM. actives 0.31% (n = 370,000). AID 686964; in the data active = inhibition above about 13%
Target sequence (Q9UBB5 whole entry, looked up): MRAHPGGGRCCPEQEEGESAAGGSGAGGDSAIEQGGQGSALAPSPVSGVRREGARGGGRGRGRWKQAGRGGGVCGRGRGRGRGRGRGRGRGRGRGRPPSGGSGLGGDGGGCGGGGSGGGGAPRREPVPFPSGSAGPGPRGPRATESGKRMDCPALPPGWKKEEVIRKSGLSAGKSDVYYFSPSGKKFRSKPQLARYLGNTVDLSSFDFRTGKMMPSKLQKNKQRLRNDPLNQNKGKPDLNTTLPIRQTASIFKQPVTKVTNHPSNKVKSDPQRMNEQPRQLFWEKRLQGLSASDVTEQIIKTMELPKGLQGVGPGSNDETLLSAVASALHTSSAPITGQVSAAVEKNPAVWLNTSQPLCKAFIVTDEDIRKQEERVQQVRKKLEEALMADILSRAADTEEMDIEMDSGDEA
UHRF1 MBD2 ctr – UHRF1 methyl-DNA binding inhibition; Q96T88; UHRF1 binding to methylated oligo, TR-FRET; inhibition, % at 4.4 µM; actives 0.75% (n = 370,000); AID 687016; in the data active = inhibition above about 21%;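 note: UHRF1 SRA domain binding a hemimethylated CpG hairpin DNA probe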
TDP2 absorb – blocks human TDP2 phosphodiesterase activity. O95551. recombinant TDP2, T5PNP hydrolysis, p-nitrophenol absorbance 415 nm. inhibition, % at 12.8 µM. actives 0.34% (n = 370,000);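 active = inhibition above the mean of all tested compounds plus 3 SD, set per campaign, cut at about 25% in these data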
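Incubation: 2 h at 37 °C; Test system: recombinant human TDP2; Quantity: enzyme 120 nM; Read-out basis: percent inhibition; Medium: 50 mM Tris-HCl pH 7.5 with Mg2+, KCl, DTT, BSA; Repeats: single replicate; Compound: 12.8 µM single point, 1% DMSO; Signal: epi absorbance; Reagent: 5 mM T5PNP chromogenic substrate; Benchmarks: no-enzyme high, DMSO-plus-enzyme low.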
IN multimer up – activates HIV-1 integrase multimerization in LEDGF counter-screen; shares compounds with LEDGF integ inh; TR-FRET HIV-1 integrase multimerization, biochemical; activation, % at 7.7 µM; actives 17% (n = 2,000); AID 1053131; in the data active = activation above about 8.9%
TRFRET interf – optically interferes with TR-FRET readout in LEDGF counter-screen. shares compounds with LEDGF integ inh. TR-FRET optical interference counterscreen, HIV-1 IN multimerization. inhibition, % at 7.7 µM. 2,000 tested, under 10 active;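 active = inhibition above the mean over all tested compounds plus 3 SD, which no compound reached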
LEDGF integ conf – confirmation of HIV-1 LEDGF/p75-dependent integration inhibitors; TR-FRET LEDGF/p75-dependent HIV-1 integration, biochemical; actives 36% (n = 2,000); shares compounds with LEDGF integ inh; inhibition, % at 3.7 µM; in the data active = inhibition above about 14%
Hits are given with their value.

`O=C(CCCCCN1C(=O)c2ccccc2C1=O)NC1CCCC1` gave LEDGF integ inh 65.6, Rin1 Abl inh inactive, MBD2 DNA inh inactive, UHRF1 MBD2 ctr inactive, TDP2 absorb inactive, IN multimer up inactive, TRFRET interf inactive and LEDGF integ conf inactive.
For COc1ccc2nc(NC(=O)c3ccccc3C(=O)O)sc2c1 the results were LEDGF integ inh inactive, Rin1 Abl inh inactive, MBD2 DNA inh inactive, UHRF1 MBD2 ctr inactive and TDP2 absorb inactive.
For Cc1ccc(S(=O)(=O)N2c3ccc(F)cc3C[C@H]2CSc2ccccc2)cc1 the results were LEDGF integ inh inactive, MBD2 DNA inh inactive, UHRF1 MBD2 ctr inactive and TDP2 absorb inactive.
Screening Cn1c(=O)c(C(=O)c2ccc(S(C)(=O)=O)c(Cl)c2Cl)c(O)c2ccccc21 returned LEDGF integ inh 37.8, Rin1 Abl inh inactive, MBD2 DNA inh inactive, UHRF1 MBD2 ctr inactive, TDP2 absorb inactive, IN multimer up inactive, TRFRET interf inactive and LEDGF integ conf inactive.
Screening COc1ccc(-c2nnc(SCC(=O)N(C)C3CCS(=O)(=O)C3)n2CC(C)C)cc1 (configuration not stated) returned LEDGF integ inh inactive, Rin1 Abl inh inactive, MBD2 DNA inh inactive, UHRF1 MBD2 ctr inactive and TDP2 absorb inactive.
`CCc1ccc2c(c1)C(NC(C)=O)C(=O)N2CCN1CCOCC1` (configuration not stated) gave LEDGF integ inh 15, Rin1 Abl inh inactive, MBD2 DNA inh inactive, UHRF1 MBD2 ctr inactive, TDP2 absorb inactive, IN multimer up inactive, TRFRET interf inactive and LEDGF integ conf 33.
Screening Cc1nnc(NC(=O)c2cc(-c3ccco3)nc3ccccc23)s1 returned LEDGF integ inh 16, Rin1 Abl inh inactive, MBD2 DNA inh inactive, UHRF1 MBD2 ctr 26, TDP2 absorb inactive, IN multimer up inactive, TRFRET interf inactive and LEDGF integ conf 29.
NC(=O)Cn1c(=O)n(CCC(=O)NCCSCc2ccccc2)c(=O)c2ccccc21 was read as LEDGF integ inh 64, Rin1 Abl inh inactive, MBD2 DNA inh inactive, UHRF1 MBD2 ctr inactive, TDP2 absorb inactive, IN multimer up inactive, TRFRET interf inactive and LEDGF integ conf inactive.
Screening COc1cc2cc3c(N)c(C(=O)Nc4sc(C)c(C)c4C#N)sc3nc2cc1OC returned LEDGF integ inh 15, Rin1 Abl inh inactive, MBD2 DNA inh inactive, UHRF1 MBD2 ctr inactive, TDP2 absorb inactive, IN multimer up 27, TRFRET interf inactive and LEDGF integ conf 46.
Screening CCCCCN1CCCCC(NC(=O)Cc2ccccc2)C1=O (configuration not stated) returned LEDGF integ inh inactive, MBD2 DNA inh inactive, UHRF1 MBD2 ctr inactive and TDP2 absorb inactive.
Screening Cc1cc(C(=O)COC(=O)Cc2n[nH]c(=O)c3ccccc23)c(C)n1-c1cccc(C(F)(F)F)c1 returned LEDGF integ inh 30.4, Rin1 Abl inh inactive, MBD2 DNA inh inactive, UHRF1 MBD2 ctr inactive, TDP2 absorb inactive, IN multimer up inactive, TRFRET interf inactive and LEDGF integ conf inactive.
`COc1ccc(CC(=O)OCC(=O)NCc2ccc3c(c2)OCO3)cc1OC` gave LEDGF integ inh inactive, Rin1 Abl inh inactive, MBD2 DNA inh inactive, UHRF1 MBD2 ctr inactive and TDP2 absorb inactive.
Screening Cc1ccc(N=Cc2cccc(O)c2O)c(C)c1 returned LEDGF integ inh 31, Rin1 Abl inh inactive, MBD2 DNA inh inactive, UHRF1 MBD2 ctr inactive, TDP2 absorb inactive, IN multimer up inactive, TRFRET interf inactive and LEDGF integ conf 75.
Screening O=C(CCc1ccccc1)Nc1cccc(NC(=O)CCc2ccccc2)c1 returned LEDGF integ inh inactive, Rin1 Abl inh inactive, MBD2 DNA inh inactive, UHRF1 MBD2 ctr inactive and TDP2 absorb inactive.
O=S(=O)(O)c1cc(Cl)cc(N=Nc2ccc(O)cc2O)c1O was read as LEDGF integ inh 72, Rin1 Abl inh inactive, MBD2 DNA inh inactive, UHRF1 MBD2 ctr inactive, TDP2 absorb inactive, IN multimer up 14, TRFRET interf inactive and LEDGF integ conf 31.
For CC1CC(C)CN(C(=O)COC(=O)c2ccc(N3CCCC3=O)cc2)C1 (configuration not stated) the results were LEDGF integ inh inactive, Rin1 Abl inh inactive, MBD2 DNA inh inactive, UHRF1 MBD2 ctr inactive and TDP2 absorb inactive.
For CCc1nc2c(OCc3cc(Cl)cc(Cl)c3)cccn2c1N(C)C(=O)c1ccccc1F the results were LEDGF integ inh inactive, Rin1 Abl inh inactive, MBD2 DNA inh inactive, UHRF1 MBD2 ctr inactive and TDP2 absorb inactive.
Screening CSc1ccccc1NC(=O)C1=CC(c2cccs2)=NS(=O)(=O)N1C returned LEDGF integ inh inactive, Rin1 Abl inh inactive, MBD2 DNA inh inactive, UHRF1 MBD2 ctr inactive and TDP2 absorb inactive.
Screening CCN(CC)c1ccc(N=Cc2cc(Br)ccc2O)cc1 returned LEDGF integ inh 24.3, Rin1 Abl inh inactive, MBD2 DNA inh inactive, UHRF1 MBD2 ctr inactive, TDP2 absorb inactive, IN multimer up inactive, TRFRET interf inactive and LEDGF integ conf inactive.
Screening O=C(Nc1ccccc1)/C(=C\c1ccc2c(c1)OCO2)NC(=O)c1ccco1 returned LEDGF integ inh inactive, Rin1 Abl inh inactive, MBD2 DNA inh inactive, UHRF1 MBD2 ctr inactive and TDP2 absorb inactive.
CCC[C@H](/C=C/C(=O)OC(C)(C)C)Sc1ccc(N)cc1 was read as LEDGF integ inh inactive, MBD2 DNA inh inactive, UHRF1 MBD2 ctr inactive and TDP2 absorb inactive.
`CC(C)(C)OC(=O)N/N=C/c1cccn1-c1ccc([N+](=O)[O-])cc1` gave LEDGF integ inh 14, Rin1 Abl inh inactive, MBD2 DNA inh inactive, UHRF1 MBD2 ctr inactive, TDP2 absorb inactive, IN multimer up inactive, TRFRET interf inactive and LEDGF integ conf inactive.
`O=S1(=O)CC(N2CCN(CCO)CC2)CN1Cc1ccccc1` (configuration not stated) gave LEDGF integ inh 35.4, Rin1 Abl inh inactive, MBD2 DNA inh inactive, UHRF1 MBD2 ctr inactive, TDP2 absorb inactive, IN multimer up inactive, TRFRET interf inactive and LEDGF integ conf inactive.
For O=C(NCCCO)c1ccc(CSc2nc3ccccc3[nH]2)cc1 the results were LEDGF integ inh 17.0, Rin1 Abl inh inactive, MBD2 DNA inh inactive, UHRF1 MBD2 ctr inactive, TDP2 absorb inactive, IN multimer up inactive, TRFRET interf inactive and LEDGF integ conf inactive.
